Measured values as given in ChEMBL document CHEMBL1141595, “1-(2-Phenoxyphenyl)methanamines: SAR for dual serotonin/noradrenaline reuptake inhibition, metabolic stability and hERG affinity” (Bioorg Med Chem Lett, 2008).
pIC50, pKi: −log10 of the molar value.

Columns and labels:
[1] = Metabolic stability assessed as intrinsic clearance in human liver microsomes; assay type: ADME, Microsome
[2] = biological target: Sodium-dependent serotonin transporter (Homo sapiens, UniProt P31645); test: Inhibition of [3H]5HT uptake at human 5HT transporter expressed in HEK293 cells; assay type: cell-based
Method in brief: (§1)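 HEK293 cells each expressing one human amine transporter, 7500 cells/well, preincubated 5 min at 25 °C with compound or DMSO vehicle. Uptake was started with tritiated substrate: 5-HT 50 nM (5 min), NA 200 nM (15 min), DA 200 nM (5 min), shaken at 25 °C. Stopped by ice-cold wash and filtration, then scintillation counting.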

[3] = biological target: Sodium-dependent noradrenaline transporter (Homo sapiens, UniProt P23975); test: Inhibition of [3H]NA uptake at human NA transporter expressed in HEK293 cells; assay type: cell-based; method in brief: as §1
[4] = biological target: Sodium-dependent dopamine transporter (Homo sapiens, UniProt Q01959); test: Inhibition of [3H]dopamine uptake at human dopamine transporter expressed in HEK293 cells; assay type: cell-based; method in brief: as §1
[5] = biological target: Voltage-gated inwardly rectifying potassium channel KCNH2 (Homo sapiens, UniProt Q12809); test: Binding affinity to human ERG
[6] = Membrane permeability by PAMPA assay; assay type: ADME

Sodium-dependent dopamine transporter, sequence (Q01959 whole entry): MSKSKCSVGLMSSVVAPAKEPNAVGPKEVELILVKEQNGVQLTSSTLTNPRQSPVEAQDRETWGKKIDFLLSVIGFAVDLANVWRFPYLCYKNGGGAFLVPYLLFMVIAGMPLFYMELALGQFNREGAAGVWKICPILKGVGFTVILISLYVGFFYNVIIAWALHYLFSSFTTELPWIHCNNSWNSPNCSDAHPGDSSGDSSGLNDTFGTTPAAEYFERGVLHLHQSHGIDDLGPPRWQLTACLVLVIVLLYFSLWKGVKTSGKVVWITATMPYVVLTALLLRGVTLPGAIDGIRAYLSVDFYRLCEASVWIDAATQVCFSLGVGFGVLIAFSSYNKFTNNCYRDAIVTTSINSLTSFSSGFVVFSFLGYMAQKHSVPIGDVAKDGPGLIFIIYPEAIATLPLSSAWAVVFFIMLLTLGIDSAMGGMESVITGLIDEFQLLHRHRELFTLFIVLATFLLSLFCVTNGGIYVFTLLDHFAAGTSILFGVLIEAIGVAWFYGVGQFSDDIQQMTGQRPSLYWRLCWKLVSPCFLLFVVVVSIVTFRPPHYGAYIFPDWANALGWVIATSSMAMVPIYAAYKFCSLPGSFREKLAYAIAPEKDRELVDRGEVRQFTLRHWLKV
Voltage-gated inwardly rectifying potassium channel KCNH2, sequence (Q12809 whole entry): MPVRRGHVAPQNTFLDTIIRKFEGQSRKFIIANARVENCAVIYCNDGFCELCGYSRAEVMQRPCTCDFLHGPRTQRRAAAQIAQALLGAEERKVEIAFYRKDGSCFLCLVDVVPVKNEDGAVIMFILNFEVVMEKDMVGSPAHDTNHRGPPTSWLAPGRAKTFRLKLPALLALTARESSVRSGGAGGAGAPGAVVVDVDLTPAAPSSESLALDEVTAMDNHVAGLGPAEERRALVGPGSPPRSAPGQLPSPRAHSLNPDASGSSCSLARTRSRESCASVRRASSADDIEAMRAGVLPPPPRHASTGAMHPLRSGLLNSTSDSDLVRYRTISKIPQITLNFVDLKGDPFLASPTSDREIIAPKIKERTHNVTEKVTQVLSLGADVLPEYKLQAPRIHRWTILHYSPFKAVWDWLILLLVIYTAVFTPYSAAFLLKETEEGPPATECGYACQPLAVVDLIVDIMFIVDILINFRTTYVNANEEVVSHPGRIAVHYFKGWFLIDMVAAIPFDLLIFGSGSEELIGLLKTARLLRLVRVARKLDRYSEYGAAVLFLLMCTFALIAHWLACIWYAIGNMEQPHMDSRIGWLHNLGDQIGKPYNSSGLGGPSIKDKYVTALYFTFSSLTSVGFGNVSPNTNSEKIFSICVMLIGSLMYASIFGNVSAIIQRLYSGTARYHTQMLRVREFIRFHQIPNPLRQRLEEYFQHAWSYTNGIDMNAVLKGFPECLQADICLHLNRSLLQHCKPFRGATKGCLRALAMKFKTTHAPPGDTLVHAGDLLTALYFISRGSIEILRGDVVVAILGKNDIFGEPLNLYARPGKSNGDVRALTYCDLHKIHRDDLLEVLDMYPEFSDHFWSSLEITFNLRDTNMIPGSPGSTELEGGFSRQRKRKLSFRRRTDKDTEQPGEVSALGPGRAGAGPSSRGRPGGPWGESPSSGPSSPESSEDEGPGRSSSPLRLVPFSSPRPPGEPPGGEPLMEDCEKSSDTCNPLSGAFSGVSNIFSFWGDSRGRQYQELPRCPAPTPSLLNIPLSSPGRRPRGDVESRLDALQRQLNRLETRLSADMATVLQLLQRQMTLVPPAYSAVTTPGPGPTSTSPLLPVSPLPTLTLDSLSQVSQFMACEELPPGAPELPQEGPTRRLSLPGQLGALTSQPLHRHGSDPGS
Sodium-dependent serotonin transporter, sequence (P31645 whole entry): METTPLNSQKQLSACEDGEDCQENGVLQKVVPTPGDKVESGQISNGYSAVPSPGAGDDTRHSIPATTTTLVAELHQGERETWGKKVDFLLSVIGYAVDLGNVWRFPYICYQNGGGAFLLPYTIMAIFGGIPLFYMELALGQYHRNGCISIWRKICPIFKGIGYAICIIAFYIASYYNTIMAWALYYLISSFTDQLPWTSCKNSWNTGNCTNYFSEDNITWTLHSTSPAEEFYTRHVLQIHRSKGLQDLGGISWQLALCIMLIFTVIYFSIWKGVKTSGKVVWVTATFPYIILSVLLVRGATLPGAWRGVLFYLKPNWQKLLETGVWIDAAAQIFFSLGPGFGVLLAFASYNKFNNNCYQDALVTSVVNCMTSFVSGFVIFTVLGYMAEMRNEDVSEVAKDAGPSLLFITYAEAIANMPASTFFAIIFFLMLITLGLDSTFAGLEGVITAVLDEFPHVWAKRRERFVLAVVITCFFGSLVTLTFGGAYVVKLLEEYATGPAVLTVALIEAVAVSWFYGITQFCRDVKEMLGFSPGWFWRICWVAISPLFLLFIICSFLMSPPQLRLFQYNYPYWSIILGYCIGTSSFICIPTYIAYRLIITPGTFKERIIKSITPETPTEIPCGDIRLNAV
Sodium-dependent noradrenaline transporter, sequence (P23975 whole entry): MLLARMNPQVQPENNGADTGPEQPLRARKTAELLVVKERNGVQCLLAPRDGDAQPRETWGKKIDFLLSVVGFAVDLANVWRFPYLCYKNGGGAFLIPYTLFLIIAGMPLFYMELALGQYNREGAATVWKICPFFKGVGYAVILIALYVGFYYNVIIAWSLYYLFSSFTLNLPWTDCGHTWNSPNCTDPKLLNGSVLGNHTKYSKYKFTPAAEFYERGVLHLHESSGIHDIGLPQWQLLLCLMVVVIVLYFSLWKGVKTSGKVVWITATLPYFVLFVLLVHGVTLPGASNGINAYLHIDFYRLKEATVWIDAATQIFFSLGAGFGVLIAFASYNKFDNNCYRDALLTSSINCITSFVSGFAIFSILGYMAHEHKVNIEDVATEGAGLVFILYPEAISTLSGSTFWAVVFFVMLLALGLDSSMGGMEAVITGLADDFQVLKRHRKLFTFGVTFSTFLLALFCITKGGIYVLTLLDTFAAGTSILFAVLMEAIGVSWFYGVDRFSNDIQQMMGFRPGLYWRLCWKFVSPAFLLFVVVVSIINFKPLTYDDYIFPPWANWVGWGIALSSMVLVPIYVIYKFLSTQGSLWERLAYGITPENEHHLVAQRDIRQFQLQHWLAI

| Structure (SMILES) | microsomal CLint [1] | pIC50 [2] | pIC50 [3] | pIC50 [4] | pKi [5] | Papp [6] |
| --- | --- | --- | --- | --- | --- | --- |
| Cc1cccc(CN(C2CCOCC2)[C@H]2CCNC2)c1C | < 7 µL/min/mg |  |  |  |  |  |
| CNCc1ccccc1Oc1ccc(OC)cc1Cl |  | 7.66 | 6.80 | 5.23 |  |  |
| CN(C)Cc1ccccc1Oc1ccccc1 |  | 6.18 | 7.15 |  |  |  |
| CNCc1ccccc1Oc1ccc(F)cc1Cl |  |  | 6.52 | 5.19 |  |  |
| CNCc1ccccc1Oc1ccc(Cl)cc1Cl |  | 7.25 | 7.38 | 6.30 |  |  |
| CN(C)Cc1ccccc1Oc1ccc(F)cc1Cl | 219 µL/min/mg | 7.49 | 7.34 | 5.67 |  |  |
| CNCc1ccccc1Oc1ccc(Cl)cc1OC | 9 µL/min/mg | 7.89 | 7.11 | 4.71 | 5.36 |  |
| CN(C)Cc1ccccc1Oc1ccc(Cl)cc1F |  | 8.22 | 7.68 | 6.38 |  |  |
| CN(C)Cc1ccccc1Oc1ccc(Cl)cc1 |  | 7.74 | 6.59 | 6.91 |  |  |
| CN(C)Cc1ccccc1Oc1cccc(Cl)c1 |  | 6.62 | 7.09 | 6.71 |  |  |
| CNCc1cc(C(=O)NC)ccc1Oc1ccc(Cl)cc1OC | 8 µL/min/mg | 7.89 | 7.11 | 4.80 | < 5.12 | 14 ×10⁻⁶ cm/s |
| CNCc1cc(NS(C)(=O)=O)ccc1Oc1ccc(Cl)cc1C | 8 µL/min/mg | 7.80 | 7.60 | 6.49 | 5.14 | 2.2 ×10⁻⁶ cm/s |
| CNCc1cc(C(=O)N(C)C)ccc1Oc1ccc(Cl)cc1Cl | 13 µL/min/mg | 7.96 | 7.48 | 6.56 |  | 14 ×10⁻⁶ cm/s |
| CNCc1cc(C#N)ccc1Oc1ccc(Cl)cc1Cl |  | 7.55 | < 6.40 | 5.52 | 5.66 |  |
| CNCc1cc(C(N)=O)ccc1Oc1ccc(Cl)cc1Cl | 8 µL/min/mg | 7.43 | 7.08 | 5.92 |  | 10 ×10⁻⁶ cm/s |
| CNCc1cc(C(=O)N(C)C)ccc1Oc1ccc(Cl)cc1C | 9 µL/min/mg | 7.77 | 7.77 | 6.76 | 5.43 | 19 ×10⁻⁶ cm/s |
| CNCc1cc(C(N)=O)ccc1Oc1ccc(Cl)cc1C | 8 µL/min/mg | 8.15 | 7.34 | 5.55 |  |  |
| CNCc1cc(C(N)=O)ccc1Oc1ccc(Cl)cc1OC | 8 µL/min/mg | 7.92 | 7.21 | 4.68 | < 5.12 | 11 ×10⁻⁶ cm/s |
| CNCc1cc(C#N)ccc1Oc1ccc(Cl)cc1OC |  | 8.30 | < 6.40 | < 4.40 |  |  |
| CN(C)Cc1ccccc1Oc1ccc(Cl)cc1Cl | 223 µL/min/mg | 8.40 | 7.96 | 6.71 |  |  |
| CNCc1cc(C(=O)N(C)C)ccc1Oc1ccc(Cl)cc1OC | 15 µL/min/mg | 8.10 | 7.49 | < 4.40 |  | 15 ×10⁻⁶ cm/s |
| CN(C)Cc1ccccc1Oc1ccccc1Cl | 186 µL/min/mg | 6.55 | 7.82 | 5.56 |  |  |
| CNCc1ccccc1Oc1ccc(Cl)cc1C | 20 µL/min/mg | 7.74 | 7.66 | 6.38 |  |  |
| CNCc1cc(N2CCCS2(=O)=O)ccc1Oc1ccc(Cl)cc1C | 11 µL/min/mg | 8.00 | 7.96 | 7.33 | 5.80 | 2.7 ×10⁻⁶ cm/s |
| COc1cc(Cl)ccc1Oc1ccccc1CN(C)C | 45 µL/min/mg | 8.22 | 7.85 | 5.42 | < 5.12 |  |
| CNCc1cc(C(=O)NC)ccc1Oc1ccc(Cl)cc1C | 9 µL/min/mg | 7.85 | 7.59 | 6.41 |  |  |
| CNCc1cc(C(=O)NC)ccc1Oc1ccc(Cl)cc1Cl | 9 µL/min/mg | 7.89 | 7.42 | 6.10 | 5.76 |  |
| CNCc1ccccc1Oc1ccc(Cl)cc1F | 22 µL/min/mg | 7.14 | 6.37 |  | 5.23 |  |
| CNCc1cc(N2CCCS2(=O)=O)ccc1Oc1ccc(Cl)cc1Cl | 12 µL/min/mg | 7.92 | 7.77 | 6.86 |  |  |
